Assay results pooled from the literature.
Compare with care: the assays were run in different laboratories.
Target: 1-phosphatidylinositol 3-phosphate 5-kinase (PIKFYVE, Homo sapiens, UniProt Q9Y2I7)

CN(C)c1nccc(-c2cnc3ncccn23)n1
remaining binding (binding; 1 µM): 78%

CS(=O)(=O)N1CCCC(NC(=O)[C@H](CCC2CCCCC2)NC(=O)c2ccc(CNc3ncnc4c3nnn4-c3ccccc3)cc2)C1 (stereo partly shown)
remaining binding (cell-free assay, competition with immobilised ligand; 0.1 µM): 61%

Cc1cnc(Nc2ccc(C(=O)N3CCC(N4CCCC4)CC3)cc2)nc1-c1cc2ccccc2s1
remaining binding (binding, competition with immobilised ligand; 1 µM): 79%

O=C(Nc1c[nH]nc1C(=O)NC1CCNCC1)c1cc(F)cc(F)c1
remaining binding (binding, competition with immobilised ligand; 1 µM): 86%

CN(c1ccnc(CNc2nc(Nc3ccc4c(c3)CC(=O)N4)ncc2C(F)(F)F)n1)S(C)(=O)=O
remaining binding (cell-free assay, competition with immobilised ligand; 1 µM): 100%

O=C(c1ccc(Nc2nccc(-c3cc4ccccc4s3)n2)cc1)N1CCC(N2CCCC2)CC1
remaining binding (binding, competition with immobilised ligand; 1 µM): 0.6%

COc1ncc2cc3ccccc3nc2c1C#N
remaining binding (cell-free assay, competition with immobilised ligand; 5 µM): 90%

CN1CCN(c2cnc3c(C4CCN(C(=O)c5ccc(OC(F)(F)F)cc5N)CC4)ncnc3c2)CC1
remaining binding (cell-free assay, competition with immobilised ligand; 1 µM): 98%

CN(C)c1nccc(-c2cnn3ncccc23)n1
remaining binding (binding; 1 µM): 100%

COc1cccc(CNC(=O)c2nc3scc(COCc4ccc(C(=O)O)cc4)c3c(=O)[nH]2)c1
remaining binding (cell-free assay, competition with immobilised ligand; 1 µM): 100%

COc1cnc(Nc2cccc(S(N)(=O)=O)c2)nc1N1CCN(c2ccccc2)CC1
remaining binding (binding, competition with immobilised ligand; 1 µM): 85%

CN(C)c1ncc(F)c(-c2cnn3ncccc23)n1
remaining binding (binding; 1 µM): 100%

COc1ccc2c(c1)O[C@@H](c1ccc(OC)c(OC)c1)C[C@H]2NC(=O)C1(c2ccc3c(c2)OC(F)(F)O3)CC1
remaining binding (cell-free assay, competition with immobilised ligand; 1 µM): 100%

C[C@@H]1CCN(c2nccc(-c3cnn4ncccc34)n2)C1
remaining binding (binding; 1 µM): 99%

COc1cnc(Nc2cccc(S(N)(=O)=O)c2)nc1N1CCN(c2ccccc2)C(=O)C1
remaining binding (binding, competition with immobilised ligand; 1 µM): 100%

CC1CCCN1c1nccc(-c2cnn3ncccc23)n1 (stereo not shown)
remaining binding (binding; 1 µM): 100%

O=C(NCCCN1CCOCC1)c1ccc(Nc2nccc(-c3cc4ccccc4s3)n2)cc1
remaining binding (binding, competition with immobilised ligand; 1 µM): 0.3%

F[C@@H]1CCN(c2nccc(-c3cnn4ncccc34)n2)C1
remaining binding (binding; 1 µM): 82%

Nc1ncc2c(n1)-c1c([nH]c3ccc(C#CC4CC4)cc13)CCCC2
remaining binding (binding, competition with immobilised ligand; 1 µM): 9.8%
